Bioassay records as filed in PubChem.
STAT3 blocker – inhibitors of IL-6 induced STAT3 signaling. U3A cells, IL-6 STAT3-luciferase reporter, luminescence; host cell line lacks STAT1. inhibition, % at 5.5 µM. 0.89% of 190,000 active;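 active = inhibition above the mean inhibition across all screened compounds plus 3 SD, cut at about 44% in these data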;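 also: 0% = DMSO only wells and 100% = 100 µM nifuroxazide control wells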
APP 5'UTR act – APP 5'UTR luciferase reporter activation. activation, % at 2 µM. 1% of 190,000 active. SH-SY5Y APP 5'UTR luciferase reporter, luminescence; zero percent = DMSO vehicle wells. AID 1276;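 active = activation above a set limit, based on mean plus 3 SD of controls, cut at about 140% in these data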
NF-kB expr up – NF-kB expression increase, human neuronal cells. fold change at 12.5 µM. NF-kB reporter expression; active compounds read high. 1.6% of 190,000 active; in the data active = fold change above about 3.3
STAT3 activator – STAT3 signaling activation. 0.91% of 190,000 active. U3A cells, IL-6 STAT3-luciferase reporter, luminescence; 100% = signal with IL-6 EC80 alone. activation (% of control), % at 5.6 µM. AID 871;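 active = activation above the screen-wide mean of compound activation plus 3 SD, cut at about 130% in these data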;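 also: 0% = background luminescence of wells with medium and substrate only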
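Test system: Human STAT1-deficient U3A cells with stable STAT3-luciferase reporter | Also added: Interleukin-6, 33 ng/mL | Timing: Compound pre-incubation 1 h before IL-6, then 6 h stimulation at 37 °C | Technique: Luciferase reporter luminescence | Read-out: Percent of IL-6-only median luminescence | Benchmarks: IL-6-only wells as 100% reference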
STAT1 blocker – reduces IFN-gamma driven STAT1 reporter signal | AID 920 | inhibition, % at 5.5 µM | NIH 3T3 STAT1-luciferase reporter, luminescence | 0.35% of 200,000 active;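 active = inhibition above a set limit, the mean inhibition across all tested compounds plus 3 SD, cut at about 34% in these data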;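 also: 0% = IFN-gamma with DMSO and 100% = IFN-gamma with 300 µM nifuroxazide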
STAT1 activator – increases IFN-gamma driven STAT1 reporter signal; NIH 3T3 STAT1-luciferase reporter, luminescence; 100% = IFN-gamma alone, no compound; activation (% of control), % at 5.5 µM; 2.6% of 200,000 active;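 active = activation above the screen-wide mean activation plus 3 SD, cut at about 130% in these data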;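 also: raw ratio to IFN-gamma control signal so 100% means no change and 0% no light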
* hit, by the source's call; x = no result given. Shown are actives, neighbours in structure and some others; about 4.9% of the full set was active somewhere.

SMILES	STAT3 blocker	APP 5'UTR act	NF-kB expr up	STAT3 activator	STAT1 blocker	STAT1 activator
COc1ccc(C(=O)NCCSc2ccccn2)cc1	15	242*	3.9*	91	-60	153*
CS(=O)(=O)Nc1ccc(C2=NN(S(C)(=O)=O)C(c3ccc4nccnc4c3)C2)cc1 (stereo not given)	19	-1	1.2	88	1	99
O=C1Nc2ccccc2/C1=C/C(=O)c1cccs1	-35	-16	2.2	134*	1	99
COc1ccc(Nc2nc3ccc(OC)cc3s2)cc1	11	39	2.5	95	-32	130*
CCOC(=O)C1=C(C)NC(C)=C(C(=O)OCC)C1c1ccc(O)cc1	4	6	1.5	100	11	90
O=C(NCCCN1CCCCCC1)c1ccc2c(c1)NC(=O)C(N1CCOCC1)S2 (stereo not given)	7	8	1	101	-1	101
O=C(O)CCn1nnc(-c2cccs2)n1	8	-4	1.3	97	0	100
O=C(COC(=O)Cn1cnc2ccccc21)Nc1ccc2c(c1)OCCO2	8	2	0.97	97	-5	104
Cc1ccnc(NC(=O)CCC(=O)N(CC(=O)NC2CCCCC2)Cc2cccs2)c1	5	18	0.93	97	-9	107
CCOc1ccc(C(=O)/C=C/Nc2ccc(S(=O)(=O)N=C(N)N)cc2)cc1	-2	1	1.4	104	-34	131*
CC1CCCN(c2ccc3nc4ccccc4c(=O)n3n2)C1 (stereo not given)	76*	175*	2.1	38	51*	51
C/C(=N\NC(=O)CN1CCN(Cc2ccc(C)cc2)CC1)c1ccncc1	-3	-12	0.85	101	1	99
CCCC(=O)Nc1ccc(-c2nc3cc(C)ccc3o2)cc1	4	190*	5.1*	99	-39	136*
CCOC(=O)c1cc(-c2ccc(F)cc2)n(CCC(=O)NC2CCN(Cc3ccccc3)CC2)c1C	0	10	3.7*	102	-13	110
Cc1nc(NC(=O)c2ccccc2[N+](=O)[O-])sc1C(=O)N(C)C	28	-11	1.4	81	2	98
CCCNc1ncnc2c1cnn2-c1ccc(OC)cc1	34	193*	5.9*	77	-62	156*
c1ccc(CSc2ccc(-c3ccccn3)nn2)cc1	35	139*	6.5*	74	-7	106
COc1ccc(C(=O)N(C)c2c(C)n(C)n(-c3ccccc3)c2=O)cc1OC	9	-1	1.1	96	9	92
C[C@H](O)CC1=C[C@H](O)[C@@H](C)OC1=O	x	-6	1.1	x	4	95
CCN(CC)C(=O)Oc1ccc2c(=O)c(-c3ccccc3)coc2c1	18	44	4.6*	88	-26	124
Cc1ccc(C(=O)NCCc2ccc(S(N)(=O)=O)cc2)cc1[N+](=O)[O-]	6	9	1.3	96	2	97
CCc1ccc(/C(C)=N\Nc2ccc([N+](=O)[O-])cc2)cc1	5	18	1.5	104	-5	105
Cc1ccc(-c2nc3ccccc3o2)cc1NC(=S)NC(=O)c1cccs1	4	61	2.1	105	-20	118
Cc1cc(Cl)ccc1OCCCC(=O)OCC(N)=O	20	15	1	87	-5	103
Oc1c(N=Nc2ccccn2)ccc2ccccc12	15	-82	3.6*	97	-7	106
SMILES	STAT3 blocker	APP 5'UTR act	NF-kB expr up	STAT3 activator	STAT1 blocker	STAT1 activator
COC(=O)c1ccccc1NC(=O)c1cnn2cccnc12	10	4	0.97	94	-3	101
Cc1cc(C)c(C#N)c(SCC(=O)Nc2nnc(-c3ccccc3)s2)n1	13	11	1.2	90	0	100
Cc1cc(Cl)ccc1OCCCC(=O)NO	24	19	3.9*	83	14	88
CCOC(=O)c1ccc(NC(=O)c2cn(-c3ccccc3)nc2-c2ccncc2)cc1	-24	2	0.49	124	6	95
CNC(=S)Nc1cccc(S(=O)(=O)NC2=NCCC2)c1	5	0	1.1	103	1	97
COc1ccc(C(=O)Nc2scc(-c3ccc(Cl)cc3Cl)c2C(N)=O)cc1	10	80	1.1	96	-53	148*
O=C(/C=C/c1ccccc1Cl)NCc1cccs1	-12	31	2	108	-35	131*
Clc1ccc2nc(-c3ccc4c(c3)OCO4)cn2c1	83*	158*	5*	29	65*	40
CCc1c(C)nc(SCC(=O)c2cccs2)c(C#N)c1C	-50	30	2.7	149*	-40	136*
CC(=O)N1CCc2cc(NC(=O)c3ccc(C)cc3)ccc21	29	2	3.6*	78	-30	131*
CCN(CC)c1ccc(/C=N/N2CCOCC2)c(O)c1	3	55	2.8	101	-48	142*
O=C(c1cnn(-c2ccccc2)c1)c1ccccc1O	36	184*	9.5*	72	-20	118
Cc1sc(NC(=O)c2ccc(Cl)s2)c(C(N)=O)c1C	-67	142*	5.3*	159*	-81	167*
COc1cc(C=O)ccc1OCC(=O)N1CCCC1	13	-1	0.99	95	-10	108
C(=C\c1ccccc1)/C=N/N1CCN(c2ccccn2)CC1	11	17	2.1	98	-35	132*
CCOc1ccc(/C=N/NC(=O)CN2CCCCCCC2)cc1	8	-4	1.1	99	4	94
Cc1nnc(SCC(=O)Nc2cc(-c3cc(C)c(C)cc3C)nn2-c2ccccc2)s1	-5	-6	0.89	102	9	92
O=C(NCC(c1ccco1)N1CCCCC1)c1ccc2c(c1)S(=O)(=O)c1ccccc1C2=O (stereo not given)	-7	13	0.57	114	3	97
Cc1ccc(-c2nc3ccccc3s2)cc1NC(=S)NC(=O)c1ccccc1	-15	178*	6.8*	118	-6	106
C/C(=N\NC(=O)c1ccc(CN2CCOCC2)cc1)c1ccc(NC(=O)c2ccccc2)cc1	10	74	1.5	96	-37	131*
COc1ccc(C(=O)CSc2nnc(CN3CCCCC3)n2-c2ccc(F)cc2)cc1	-6	3	1	103	2	99
CC1(C)CC(=O)C2=C(C1)N1C(=C(C#N)C2c2ccc(Cl)cc2)N=C(N)c2ccccc21 (stereo not given)	-34	1	0.49	129	-6	105
Cc1cc(C)n(CC(O)COc2ccc3ccccc3c2)n1 (stereo not given)	1	19	2.2	102	-39	133*
Cc1cnc(NC(=O)CCCSc2nc3ccccc3s2)s1	-31	-8	0.98	135*	1	99
